Mcl1 Noxa PPI: Mcl-1/Noxa interaction inhibition; Q07820; TR-FRET Mcl-1/Noxa peptide binding, 2 h; inhibition, % at 21.7 µM; hit rate 1.5% among 220,000;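 active = compounds that cut the protein-peptide binding signal by more than 50% relative to plate controls in a single-dose test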;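 also: His-tagged Mcl-1 with rhodamine Noxa BH3 peptide and terbium anti-His antibody; 0% = Mcl-1 plus Noxa peptide wells and 100% = peptide-only wells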
Calb biofilm kill: mixtures killing C. albicans biofilm. AID 1242. inhibition, % at 7.6 µM. hit rate 0.02% among 120,000. C. albicans biofilm persisters + clotrimazole, fluorescence viability; primary screen in compound mixtures of four per well;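 also: compounds exposed to preformed 24 h biofilms for 48 h; 0% = untreated biofilm control and 100% = clotrimazole plus chlorhexidine kill blank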
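Assay system: C. albicans biofilms / Medium: RPMI/MOPS medium, pH 7.0 / Schedule: biofilm formation 24 h, compound exposure 48 h, 37 °C / Measured by: Alamar Blue fluorescence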
Mcl-1 Bim block: disrupts Bim peptide binding to human Mcl-1. Q07820. Bead-based flow cytometry, Bim peptide-Mcl-1 binding. inhibition, % at 10 µM. hit rate 0.1% among 190,000; in the data active = inhibition above about 40%;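 also: 0% = no compound tracer wells and 100% = peptide blocker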
Mcl1 Bid PPI: Mcl-1/Bid interaction inhibition. Q07820. TR-FRET Mcl-1/Bid-Dy647 peptide binding, 1536-well. inhibition, % at 21.7 µM. hit rate 0.97% among 220,000;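 active = compounds that cut the binding signal by more than half at the single screening dose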;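 also: His-tagged Mcl-1 with europium anti-His antibody binding Bid BH3 peptide; 0% = Mcl-1 plus peptide wells and 100% = peptide-only wells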
14-3-3 Bad PPI: disrupts binding of bovine 14-3-3 zeta to phospho-Bad peptide; TR-FRET 14-3-3zeta/Dy647-pBad peptide displacement, 1 h; hit rate 0.71% among 220,000; P63103; inhibition, % at 21.7 µM;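 active = inhibition above about 70%, limit read from the data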;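 also: 0% = full 14-3-3 plus peptide FRET controls and 100% = background without 14-3-3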
Hck Nef HTS: human Hck-Nef kinase inhibition; inhibition, % at 20 µM; Recombinant Hck-YEEI plus Nef, Z-Lyte FRET kinase assay; hit rate 0.68% among 220,000;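 active = Hck-Nef kinase inhibition above about 50%, limit read from the data; inactive = inhibition below that limit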;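 also: 0% = DMSO with Hck plus Nef and 100% = Hck alone without Nef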
Target sequence (P08631 whole entry, looked up): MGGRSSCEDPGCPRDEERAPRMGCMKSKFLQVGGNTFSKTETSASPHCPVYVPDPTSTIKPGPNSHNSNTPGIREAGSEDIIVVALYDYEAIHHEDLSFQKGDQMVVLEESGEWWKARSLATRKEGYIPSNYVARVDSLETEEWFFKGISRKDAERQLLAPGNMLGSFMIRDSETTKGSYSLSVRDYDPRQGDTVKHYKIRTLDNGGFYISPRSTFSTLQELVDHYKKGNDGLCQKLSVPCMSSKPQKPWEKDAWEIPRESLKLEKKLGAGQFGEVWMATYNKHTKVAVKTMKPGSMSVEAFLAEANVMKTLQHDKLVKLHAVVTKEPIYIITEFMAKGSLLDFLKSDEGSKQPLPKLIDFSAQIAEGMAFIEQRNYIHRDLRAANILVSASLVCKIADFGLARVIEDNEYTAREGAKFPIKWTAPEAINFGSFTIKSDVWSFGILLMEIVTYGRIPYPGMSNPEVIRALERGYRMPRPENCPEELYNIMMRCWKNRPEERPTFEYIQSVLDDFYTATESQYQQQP
Starred values were filed as active, the others as inactive; [ ] = dose if it differs, or a comment. Most compounds without a hit are left out; they make up all but 3.2% or so of the library.

`CC(=O)Nc1ccc(N2CCCC2)cc1` gave Mcl1 Noxa PPI 6, Mcl-1 Bim block -3, Mcl1 Bid PPI -49, 14-3-3 Bad PPI 1 and Hck Nef HTS 10.
For O=C(c1cccs1)N1CCC(Cc2ccccc2)CC1 the results were Mcl1 Noxa PPI 10, Calb biofilm kill 12, Mcl-1 Bim block -2, Mcl1 Bid PPI 5, 14-3-3 Bad PPI -1 and Hck Nef HTS 0.
CC(=O)C1=C(c2ccccc2)NC(=S)NC1c1ccc(O)c(O)c1 (stereo not drawn) was read as Mcl1 Noxa PPI 52*, Calb biofilm kill 13, Mcl-1 Bim block -8, Mcl1 Bid PPI -20, 14-3-3 Bad PPI 1 and Hck Nef HTS -3.
For COc1ccccc1C(=O)Nc1ccc(Br)cc1C the results were Mcl1 Noxa PPI 13, Calb biofilm kill 19, Mcl-1 Bim block -1, Mcl1 Bid PPI -3, 14-3-3 Bad PPI -4 and Hck Nef HTS 4.
Screening Cc1cc2nc(-c3ccc(SCC(=O)Nc4nccs4)nc3)[nH]c2cc1C returned Mcl1 Noxa PPI 73*, Calb biofilm kill -1, Mcl-1 Bim block -6, Mcl1 Bid PPI 25, 14-3-3 Bad PPI 16 and Hck Nef HTS 6.
Screening CCOC(=O)C1C(=O)NC(SCC(N)=O)=C(C#N)C1c1ccccc1OCC (stereo not drawn) returned Mcl1 Noxa PPI 8, Mcl-1 Bim block -11, Mcl1 Bid PPI -10, 14-3-3 Bad PPI 3 and Hck Nef HTS -9.
Screening COc1ccccc1NCCC(=O)OCC(=O)NCc1ccco1 returned Mcl1 Noxa PPI 64*, Mcl-1 Bim block 0, Mcl1 Bid PPI -42, 14-3-3 Bad PPI -2 and Hck Nef HTS 1.
For CCC(Oc1ccccc1)C(=O)Nc1ccccn1 (stereo not drawn) the results were Mcl1 Noxa PPI 4, Mcl-1 Bim block 0, Mcl1 Bid PPI 4, 14-3-3 Bad PPI 26 and Hck Nef HTS -19.
For Nc1c(C(=O)N/N=C/c2cccnc2)oc2nc(-c3ccccc3)cc(-c3ccco3)c12 the results were Mcl1 Noxa PPI 40, Calb biofilm kill 0, Mcl1 Bid PPI 13, 14-3-3 Bad PPI -5 and Hck Nef HTS -25.
OC(c1ccc2c(c1)OCO2)c1nccc2ccccc12 (stereo not drawn) was read as Mcl1 Noxa PPI -3, Mcl-1 Bim block -2, Mcl1 Bid PPI 1, 14-3-3 Bad PPI 9 and Hck Nef HTS 1.
Cc1cc(C)nc(N(C#N)S(=O)(=O)c2ccccc2Cl)n1 was read as Mcl1 Noxa PPI 24, Mcl-1 Bim block -4, Mcl1 Bid PPI 89*, 14-3-3 Bad PPI -8 and Hck Nef HTS -14.
`C1CCN=C(Nc2nn[nH]n2)CC1` gave Mcl1 Noxa PPI 31, Mcl-1 Bim block 0, Mcl1 Bid PPI 18, 14-3-3 Bad PPI 71* and Hck Nef HTS 7.
NC(N)=NC1=NC(=O)/C(=C/c2ccccc2-n2cccn2)S1 was read as Mcl1 Noxa PPI 11, Calb biofilm kill 7, Mcl-1 Bim block 0, Mcl1 Bid PPI -11, 14-3-3 Bad PPI -20 and Hck Nef HTS 27.
Cc1nc(C)c(C(=O)Nc2nc3c(C)cccc3s2)o1 was read as Mcl1 Noxa PPI 91*, Mcl-1 Bim block 0, Mcl1 Bid PPI -19, 14-3-3 Bad PPI 8 and Hck Nef HTS 8.
For Nc1[nH]nc2nc(N3CCCC3)nc(-c3ccccc3)c12 the results were Mcl1 Noxa PPI 4, Mcl-1 Bim block 0, Mcl1 Bid PPI -9, 14-3-3 Bad PPI 7 and Hck Nef HTS 43.
Cc1sc2nc3c(SC(C)C(=O)O)cc(C(=O)c4ccccc4O)cn3c(=O)c2c1C (stereo not drawn) was read as Mcl1 Noxa PPI 23, Calb biofilm kill -1, Mcl-1 Bim block 12, Mcl1 Bid PPI -64, 14-3-3 Bad PPI 21 and Hck Nef HTS 7.
`COC(C[C@H]1O[C@H]1[C@@H](O)[C@@H](C)OCc1ccccc1)OC` gave Mcl1 Noxa PPI -6, Calb biofilm kill 19, Mcl1 Bid PPI -20, 14-3-3 Bad PPI -3 and Hck Nef HTS 30.
`CCOc1ccccc1C(=O)NC1CC2CCCC(C1)N2C1CC1` (stereo not drawn) gave Mcl1 Noxa PPI 7, Mcl-1 Bim block 42*, Mcl1 Bid PPI 2, 14-3-3 Bad PPI -11 and Hck Nef HTS -1.
CCCCCCNC(=O)c1c(O)c2ccccc2[nH]c1=O was read as Mcl1 Noxa PPI -1, Mcl-1 Bim block -1, Mcl1 Bid PPI -52, 14-3-3 Bad PPI -5 and Hck Nef HTS 2.
Screening NC(=O)N=Nc1c(O)[nH]c2ccc([N+](=O)[O-])cc12 returned Mcl1 Noxa PPI 11, Calb biofilm kill 12, Mcl1 Bid PPI -9, 14-3-3 Bad PPI 4 and Hck Nef HTS 9.
`COc1ccc(Nc2nc(-c3ccccc3)c3ccccc3n2)cc1` gave Mcl1 Noxa PPI 2, Calb biofilm kill 18, Mcl-1 Bim block 12, Mcl1 Bid PPI 9, 14-3-3 Bad PPI -2 and Hck Nef HTS 1.
`Cc1noc(NS(=O)(=O)c2ccc(NC(=O)CSc3nc4ccccc4s3)cc2)c1C` gave Mcl1 Noxa PPI 64*, Mcl-1 Bim block 2, Mcl1 Bid PPI 9, 14-3-3 Bad PPI 3 and Hck Nef HTS 1.
Screening Cc1cccc(N/N=C/c2ccc(O)c(O)c2O)c1 returned Mcl1 Noxa PPI 53*, Calb biofilm kill 16, Mcl1 Bid PPI -189, 14-3-3 Bad PPI 17 and Hck Nef HTS 8.
Screening Cc1ccc(Cn2c(=S)[nH]c3ccc(N4CCOCC4)cc3c2=O)o1 returned Mcl1 Noxa PPI 73*, Mcl-1 Bim block 3, Mcl1 Bid PPI -4, 14-3-3 Bad PPI 10 and Hck Nef HTS 11.
Cc1ccc(C(=O)ONc2ccc(N=NC(=O)c3ccccc3O)cc2)cc1 was read as Mcl1 Noxa PPI 81*, Mcl-1 Bim block 3, Mcl1 Bid PPI 102*, 14-3-3 Bad PPI 26 and Hck Nef HTS 34.
Screening O=C(NN1C(=O)c2ccccc2NC1c1ccccn1)c1ccc([N+](=O)[O-])cc1 (stereo not drawn) returned Mcl1 Noxa PPI 20, Calb biofilm kill 11, Mcl-1 Bim block 21, Mcl1 Bid PPI -5, 14-3-3 Bad PPI 21 and Hck Nef HTS 0.
`O=C(Nc1ccc2c(c1)OCO2)C1(S(=O)(=O)c2ccc(Cl)cc2)CC1` gave Mcl1 Noxa PPI 11, Mcl-1 Bim block 0, Mcl1 Bid PPI -48, 14-3-3 Bad PPI -4 and Hck Nef HTS 1.
`CCN(c1ccc(NC(=O)COC(=O)/C=C/c2cccs2)cc1)C(C)C` gave Mcl1 Noxa PPI 84*, Calb biofilm kill 16, Mcl-1 Bim block -1, Mcl1 Bid PPI -32, 14-3-3 Bad PPI 2 and Hck Nef HTS 19.
